CHO parental Ca – ATP-evoked calcium signal inhibitors, parental CHO, primary screen, counter-screen for OX1R antagonist project, cell-based, fluorescence, Fluo-8 calcium dye; parental CHO-K1, ATP-induced calcium, Fluo-8 fluorescence; inhibition, % at 5.6 µM; hit rate 0.63% among 330,000; AID 463079, 2010;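 active means inhibition above that plate's mean sample inhibition plus 3 SD, cut at about 26% in these data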;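 further: 0% = ATP-challenged DMSO wells and 100% = DMSO wells without ATP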
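Assay system: untransfected parental CHO cell line. Also added: ATP agonist challenge. Dosing: one dose, 5.6 µM nominal. Measured by: Fluo-8 fluorescence. Read-out: % inhibition. Benchmarks: ATP wells versus no-ATP DMSO wells. Repeats: no replicates.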
OX1R antag-1 – OX1R (HCRTR1) antagonists, primary screen, fluorescence, CHO/OX1R cells, Fluo-8 calcium, orexin A | Orexin/Hypocretin receptor type 1 (Homo sapiens), O43613 | Fluo-8 calcium fluorescence | inhibition, % at 5 µM | hit rate 0.43% among 330,000 | AID 434989, 2010;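 active means inhibition above its plate's threshold, mean inhibition of all tested compounds on the plate plus 3 SD, cut at about 37% in these data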;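 further: 0% = orexin A challenge wells and 100% = SB-334867-A antagonist wells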
Target sequence (O43613 whole entry, looked up): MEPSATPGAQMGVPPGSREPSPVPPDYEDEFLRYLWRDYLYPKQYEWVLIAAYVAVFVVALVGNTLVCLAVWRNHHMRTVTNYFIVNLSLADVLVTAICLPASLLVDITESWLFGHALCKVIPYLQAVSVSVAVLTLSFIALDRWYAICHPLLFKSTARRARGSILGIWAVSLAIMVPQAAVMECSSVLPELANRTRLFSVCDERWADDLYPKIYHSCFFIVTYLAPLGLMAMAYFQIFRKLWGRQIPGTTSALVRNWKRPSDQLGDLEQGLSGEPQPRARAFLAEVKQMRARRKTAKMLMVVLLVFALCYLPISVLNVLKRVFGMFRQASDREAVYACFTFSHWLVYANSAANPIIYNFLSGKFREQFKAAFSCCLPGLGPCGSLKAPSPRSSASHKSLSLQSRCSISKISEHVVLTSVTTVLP
GalR3 antagonist – GalR3 antagonists in HEK293 cells, primary screen, cell-based, fluorescence readout; Galanin receptor type 3 (Homo sapiens), O60755; HEK293 GalR3-CNG cAMP membrane potential fluorescence; galR3 body fused to GalR1 C-terminus; inhibition, % at 3 µM; hit rate 0.44% among 360,000; AID 651719, 2012;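 active means inhibition above the screen-wide average plus 3 SD, cut at about 13% in these data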;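 further: forskolin and galanin both at EC90 stimulate the cells; cAMP rise reported by CNG channel membrane potential dye signal; 0% = forskolin plus galanin with DMSO and 100% = forskolin alone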
OX1R antag-2 – antagonists of human orexin 1 receptor (OX1R); inhibition, % at 6.6 µM; OX1R-expressing cells, FRET antagonist read-out; Orexin/Hypocretin receptor type 1 (Homo sapiens), O43613; hit rate 1.8% among 330,000; in the data active means inhibition mostly above about 38%, no sharp cut-off; inactive means mostly below about 40%;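 further: 0% = agonist challenge alone and 100% = reference antagonist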
TAAR1 ag – human TAAR1 agonists, primary screen, Fluo-8 calcium fluorescence, CHO RD-HGA16 cells. Trace amine-associated receptor 1 (Homo sapiens), Q96RJ0. vehicle wells 0%, saturating PEA agonist 100%. activation, % at 3 µM. hit rate 0.99% among 360,000;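 active means activation above the mean activation of all test compounds in the run plus 3 SD, cut at about 38% in these data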
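Repeats: no replicates (n 1) | Material: CHO-derived RD-HGA16 cells with stable Gα16 and human TAAR1 | Technique: Kinetic Fluo-8 calcium fluorescence | Schedule: 17-24 h seeding, 75 min 37 °C dye, 30 min RT | Evaluation: % activation from peak over basal fluorescence ratio, DMSO-to-PEA scaled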
TAAR1 antagonist – human TAAR1 antagonists, primary screen, Fluo-8 calcium fluorescence, CHO RD-HGA16 cells | Trace amine-associated receptor 1 (Homo sapiens), Q96RJ0 | hit rate 1.5% among 360,000 | AID 624466, 2012 | inhibition, % at 3 µM | antagonist;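 active means inhibition above a per-plate cutoff, the mean inhibition of test compounds on that plate plus 3 SD, cut at about 49% in these data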;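 further: 0% = DMSO plus EC80 beta-PEA response and 100% = DMSO alone without agonist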
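Test system – hTAAR1-expressing CHO RD-HGA16 cells, Gα16-coupled · Reagent – β-PEA at EC80 concentration, post-compound challenge · Compound dosing – 3 µM, single point · Timing – 140 s kinetic read after compound, 140 s after agonist · Detection – Fluo-8 intracellular calcium dye fluorescence, real-time kinetic reads · Control set – DMSO and EC80 PEA controls · Repeats – n of 1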
Active calls of the source: *; . = no result shown. An excerpt weighted towards active compounds, which were near 4.3% of everything screened.

SMILES	CHO parental Ca	OX1R antag-1	GalR3 antagonist	OX1R antag-2	TAAR1 ag	TAAR1 antagonist
CC(=O)NS(=O)(=O)c1ccc(Nc2ccc([N+](=O)[O-])c3nonc23)cc1	3	-8	-5	76*	2	-21
Cc1c(NC(=O)C(C)OC(=O)c2ccc([N+](=O)[O-])cc2Cl)c(=O)n(-c2ccccc2)n1C (stereo not drawn)	.	.	-2	.	1	-5
Cc1cc(C)cc(NC(=O)CCn2c(=O)c3cccn3c3ccccc32)c1	-12	13	-10	41*	4	6
NC(=O)C1CCN(C(=O)COc2ccc(Nc3ccccc3)cc2)CC1	3	2	-5	52*	1	-21
N#Cc1c(-c2ccc([N+](=O)[O-])cc2)nc2n(c1=O)CCS2	-3	-5	-2	65*	0	1
O=[N+]([O-])c1ccc(O)c2cccnc12	-4	-10	4	66*	7	-6
COc1ccc(-c2ccc3c(n2)CCCN3S(=O)(=O)c2ccc(F)cc2)cc1	.	.	-7	.	2	5
N#C/C(=C(/O)COC(=O)c1ccccc1O)c1nc2ccccc2s1	5	0	-3	53*	9	8
CC(=O)c1cccc(OC(=O)C2=CC=CN3CCS(=O)(=O)N=C23)c1	-3	0	-1	12	4	-19
O=C1N=c2ccccc2=C1c1[nH]c(=S)[nH]c1O	5	-11	1	43*	8	-9
O=C(O)c1ccc(N2CCCCCC2)c(N2C(=O)c3ccccc3C2=O)c1	-10	-16	3	8	-1	-22
O=[N+]([O-])c1ccc(OCCCCN2CCc3ccccc3C2)cc1	-10	-12	-10	11	5	-10
C=CCN1C(=O)/C(=C/N(C)C)S/C1=N\S(=O)(=O)c1cccs1	.	.	-9	.	1	4
COc1ccc(CCNC(=O)c2cccn2C)cc1	-4	-7	-4	4	-1	-2
CON(C)C(=O)C[C@@H]1C[C@H](OC(=O)c2ccc([N+](=O)[O-])cc2)CN1C(=O)OC(C)(C)C	-23	-32	-2	24	3	-13
CCc1nnc(SCC(=O)Nc2nc(C)c(C(=O)N(C)C)s2)n1CC	2	3	-4	16	0	-8
NC(=O)c1oc2ccccc2c1NC(=O)c1ccc([N+](=O)[O-])o1	4	-15	-2	48*	3	-4
CCCc1cc(C(=O)Nc2ccc(C(C)=O)cc2)no1	28*	-12	.	12	0	10
C=CCN(c1ccc(OC)cc1)S(=O)(=O)c1ccc(Cl)c(C(=O)OCC(=O)NC2CC2)c1	-32	-32	3	24	2	7
Cc1nn(-c2ccccc2)c(Cl)c1/C=N/NC(=O)c1ccco1	-4	-10	-2	45*	4	-18
O=C1/C(=C\c2ccc(Br)o2)SC(=Nc2ccccc2)N1c1ccccc1	-15	-16	0	62*	5	5
COC(=O)c1ccc(NC(=O)Nc2ccc([N+](=O)[O-])cc2)cc1	67*	37*	-11	45	10	17
CCOC(=O)C1C(=O)C=C(c2ccc(C)cc2)CC1c1ccccc1 (stereo not drawn)	-17	-45	-4	28	-1	22
COC(=O)c1cc(C(=O)OCC(=O)NNC(=O)c2cccs2)cc([N+](=O)[O-])c1	-9	-17	-3	60*	0	-10
Cc1ccc(S(=O)(=O)N(C)C)cc1NC(=O)COc1ccccc1C(=O)Nc1ccccc1	8	-7	1	25	14	55*
SMILES	CHO parental Ca	OX1R antag-1	GalR3 antagonist	OX1R antag-2	TAAR1 ag	TAAR1 antagonist
COc1cc(C#Cc2c(-c3cncn3C)n(C)c3ccc(-c4cnc(N5CCOCC5)nc4)cc23)cc(OC)c1	-8	-29	-6	8	2	30
Cn1c(O)c(N=NC(=O)CNC(=O)c2ccccc2)c2ccccc21	-13	-16	-8	48*	-1	0
Cc1[nH]nc(Nc2ccccc2)c1[N+](=O)[O-]	11	-1	4	19	5	5
Cc1cc(C)c2c(=O)n(CC(=O)N3CCC(N4CCCCC4)CC3)sc2n1	-6	-12	.	-2	1	-37
O=C(CSC(=S)N1CCCC1)c1cc(Br)cc(Br)c1O	0	-14	-5	5	4	16
CCn1c(N2CCN(S(=O)(=O)c3ccc(Cl)cc3)CC2)nc2ccccc21	2	-5	-4	10	20	72*
CCCn1c(=N)c(C#N)cc2c(=O)n3ccccc3nc21	-2	9	-7	47*	9	-12
CCCCCCCCCCCCCCCC[N+](C)(C)CCN(Cc1ccc(OC)cc1)c1ncccn1	64*	46*	.	7	.	.
Cc1[nH]c2ccccc2c1/C=C/c1cc[n+](C)cc1	.	.	-1	.	4	-19
CCc1nccn1C(=O)c1cnn2c(C(F)F)cc(-c3ccccc3)nc12	-16	-23	.	66*	.	.
O=C(c1ncn(Cc2ccccc2)c1C(=O)N1CCN(c2ccccc2)CC1)N1CCN(c2ccccc2)CC1	-22	8	-4	9	10	13
COc1cccc(CC(=O)Nc2ccc(F)c(S(=O)(=O)N3CCOCC3)c2)c1	.	.	-5	.	3	-3
O=C(NN=Cc1cccc(O)c1O)c1ccccc1	.	.	4	.	4	-5
Cc1cccc(NS(=O)(=O)c2ccc(C(=O)N3CCC3)cc2)c1C	-19	-21	-3	12	4	15
COC(=O)C1=C(C)N(Cc2ccccc2C(F)(F)F)C(=NCc2cc(OC)c(OC)c(OC)c2)NC1c1cccc(F)c1 (stereo not drawn)	.	.	-6	.	10	-4
COc1cccc2cc(C(=O)OCC(=O)N3CC(C)OC(C)C3)c(=O)oc12 (stereo not drawn)	-11	1	-4	53*	0	2
Cc1cc(C)cc(NC(=O)c2cc(C)n(Cc3cccs3)c2C)c1	59*	10	-4	17	2	-12
O=C(COc1ncnc2cc([N+](=O)[O-])ccc12)NCCc1ccc(Cl)cc1	-21	-18	-4	18	1	-6
CCn1c(=N)c(C(=O)NC)cc2c(=O)n3cccc(C)c3nc21	.	.	-3	.	9	1

Screening data: PubChem BioAssay, The Scripps Research Institute Molecular Screening Center
